Source: ChEMBL document CHEMBL5252546, “Salutaxel, a Conjugate of Docetaxel and a Muramyl Dipeptide (MDP) Analogue, Acts as Multifunctional Prodrug That Inhibits Tumor Growth and Metastasis” (J Med Chem, 2018)
Each block holds one compound with its values, some of them ahead of it. Activity calls are given as the source filed them. No cut-off for these calls is given here.

Legend:
[1] = test system: 4T1; assay: Antitumor activity against mouse 4T1 cells implanted in BALB/c mouse assessed as decrease in lung injury at 5.7 mg/kg,iv administrated once per week for 4 weeks in presence of MDA-205 by H and E staining based assay; assay type: functional, organism-based
Method in brief: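 BALB/c mice bearing orthotopic mammary fat pad 4T1 tumors, dosed iv weekly for 4 weeks with saline vehicle as control. Lung sections stained with hematoxylin and eosin and examined by light microscopy at 40× for metastasis, inflammatory infiltration and alveolar wall thickening.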

[2] = Drug concentration in plasma of rat at 2.28 mg/kg,iv measured upto 24 hrs; assay type: ADME, organism-based; conditions: in vivo
Method in brief: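 Taxane given as a single intravenous dose: 2.28 mg/kg to rats by injection and 1.14 mg/kg to Beagle dogs by infusion. Plasma concentrations were then measured.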

[3] = test system: 4T1; assay: Antitumor activity against mouse 4T1 cells xenografted with BALB/c mouse assessed as reduction lung metastatic nodules at 5.7 mg/kg,iv administrated once per week for 4 weeks; assay type: functional, organism-based
Method in brief: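 4T1 cells injected into mammary fat pads of BALB/c mice. Dosing iv once per week for 4 weeks, saline vehicle; single-agent arms were given alone or with the peptide component (5b or 6). Endpoints were body weight, tumour volume, tumour weight, lung metastatic nodule count and lung metastasis score. Mean ± SEM, n = 10; ANOVA and Student's t test.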

[4] = test system: 4T1; assay: Antitumor activity against mouse 4T1 cells implanted in BALB/c mouse assessed as decrease in serum IL-6 level at 5.7 mg/kg,iv administrated once per week for 4 weeks in presence of MDA-205 by ELISA; assay type: functional, organism-based
[5] = Toxicity in BALB/c mouse xenografted with mouse 4T1 cells assessed as decrease in body weight at 5.7 mg/kg,iv administrated with doxorubicin combination once per week for 4 weeks; assay type: organism-based; conditions: in vivo, 672 h
Method in brief: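 4T1 mammary fat-pad model in BALB/c mice. Doxorubicin (4 mg/kg) was given alone or co-administered with the conjugate or its parent taxane, with iv saline vehicle. Readouts were body weight, tumour volume, tumour weight, lung metastatic nodules and lung metastasis score. Mean ± SEM, n = 10; ANOVA and Student's t test.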

[6] = test system: 4T1; assay: Antitumor activity against mouse 4T1 cells implanted in BALB/c mouse assessed as decrease in tumor MMP2 expression level at 5.7 mg/kg,iv administrated once per week for 4 weeks in presence of compound 5b by western blot assay; assay type: functional, organism-based
Method in brief: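 4T1 cells injected into mammary fat pads of BALB/c mice. Saline vehicle or test article given iv once weekly for 4 weeks. Spleen, lung and tumor lysates immunoblotted for MMP2/MMP9 with β-actin as loading control. Bands averaged over five mice per group, representative of two independent experiments.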

[7] = Half life in male Beagle dog at 4 mg/kg,iv measured upto 24 hrs; assay type: ADME, organism-based, Canis lupus familiaris; conditions: in vivo
[8] = Drug distribution in rat kidney at 4 mg/kg,iv measured by 0.25 hrs; assay type: ADME, organism-based; conditions: in vivo
Method in brief: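 Rats received 4 mg/kg iv. Parent drug and released docetaxel were assayed in tissues and plasma from the first sampling at 0.25 h to 24 h. The lower limit of quantitation was 200 ng/g.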

[9] = Toxicity in BALB/c mouse xenografted with human NCI-H1975 cells assessed as body weight loss at 10 mg/kg,iv administrated once per week for 3 weeks; assay type: organism-based; conditions: in vivo, 504 h
[10] = biological target: Cytochrome P450 1A (Homo sapiens, UniProt P04798+P05177); assay: Inhibition of CYP1A in human liver microsomes using probe substrate at 0.1 to 100 uM in presence of NADPH; assay type: ADME, Microsome; conditions: dose 0.1-100 µM
[11] = test system: 4T1; assay: Synergistic antitumor activity against mouse 4T1 cells xenografted with BALB/c mouse assessed as decrease in tumor weight at 10 mg/kg,iv administrated in combination with doxorubicin once per week for 4 weeks; assay type: functional, organism-based
[12] = test system: 4T1; assay: Antitumor activity against mouse 4T1 cells implanted in BALB/c mouse assessed as decrease in spleen MMP9 expression level at 5 to 20 mg/kg,iv administrated once per week for 4 weeks by western blot assay; assay type: functional, organism-based; conditions: dose 5-20 mg/kg
Method in brief: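 4T1 fat-pad model in BALB/c mice, iv once weekly for 4 weeks; MMP9, MMP2 and NOD1 in spleen, lung and tumour by western blot, β-actin loading control; bands averaged over five mice per group, representative of two independent experiments.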

[13] = biological target: Cytochrome P450 3A4 (Homo sapiens, UniProt P08684); assay: Inhibition of CYP3A4 in human liver microsomes using probe substrate at 0.1 to 100 uM in presence of NADPH; assay type: ADME, Microsome; conditions: dose 0.1-100 µM
[14] = Clearance in male rat at 2 mg/kg,iv measured upto 24 hrs; assay type: ADME, organism-based; conditions: in vivo
Method in brief: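 Rats were given a single iv injection at 2, 4 or 8 mg/kg. Plasma parent drug and released docetaxel were followed over time. Cmax, Tmax, AUC, MRT, t1/2, CL and Vss were reported for males, females and all animals combined.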

[15] = Stability in monkey plasma assessed as compound remaining at 40 uM incubated for 6 hrs; assay type: ADME, cell-free, Macaca mulatta; conditions: rhesus monkey
[16] = test system: NCI-H460; assay: Antiproliferative activity against human NCI-H460 cells assessed inhibition of cell growth incubated for 72 hrs by SRB assay; assay type: functional, cell-based; conditions: NCI-H460, 72 h
[17] = test system: 4T1; assay: Antitumor activity against mouse 4T1 cells implanted in BALB/c mouse assessed as decrease in serum TIMP-1 level at 10 mg/kg,iv administrated once per week for 4 weeks by ELISA; assay type: functional, organism-based
Method in brief: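 4T1 fat-pad model in BALB/c mice, iv 5–20 mg/kg once weekly for 4 weeks, with vehicle and naive groups; serum MMP9, TIMP-1, IL-6 and S100A9 measured by mouse ELISA kits.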

[18] = Prodrug conversion in mouse tumor implanted with mouse 4T1 cells assessed as AUC (0-t) of docetaxel at 4 mg/kg,iv measured upto 72 hrs; assay type: ADME, organism-based, Neoplasm; design: time < 72 hrs, dose 4 mg/kg, route iv; conditions: in vivo
[19] = Volume of distribution at steady state in Beagle dog at 4 mg/kg,iv measured upto 24 hrs; assay type: ADME, organism-based, Canis lupus familiaris; conditions: in vivo, read-out: Vdss
[20] = MRT (0 to infinity) in female rat at 2 mg/kg,iv measured upto 24 hrs; assay type: ADME, organism-based; conditions: in vivo
[21] = test system: 4T1; assay: Antitumor activity against mouse 4T1 cells implanted in BALB/c mouse assessed as decrease in MMP8 mRNA expression in lung at 20 mg/kg,iv administrated qd for 2 days by qRT-PCR analysis; assay type: functional, organism-based; conditions: time 2.0 day
Method in brief: (§1)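 Day 19 after 4T1 implantation, mice randomised into five groups; iv vehicle or 20 mg/kg plus ip C12-iE-DAP (50 μg/mouse) and MDP (100 μg/mouse) once daily for 2 days; killed after 48 h; lung mRNA for MMP8, MMP9, PROK2, S100A8, S100A9 and IL-1β by qPCR; mean ± SEM.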

[22] = Half life in male Beagle dog at 2 mg/kg,iv measured upto 24 hrs; assay type: ADME, organism-based, Canis lupus familiaris; conditions: in vivo
[23] = Half life in male Beagle dog at 1 mg/kg,iv measured upto 24 hrs; assay type: ADME, organism-based, Canis lupus familiaris; conditions: in vivo
[24] = Stability in rat plasma assessed as compound remaining at 40 uM incubated for 6 hrs; assay type: ADME, cell-free
[25] = Drug metabolism in rat bile assessed as metabolite docetaxel formation at 4 mg/kg,iv measured after 24 hrs; assay type: ADME, organism-based; conditions: in vivo
[26] = test system: 4T1; assay: Antitumor activity against mouse 4T1 cells implanted in BALB/c mouse assessed as decrease in S100A9 mRNA expression in lung at 20 mg/kg,iv administrated qd for 2 days by qRT-PCR analysis; assay type: functional, organism-based; conditions: time 2.0 day; method in brief: as §1
[27] = Drug metabolism in rat hepatocytes assessed as docetaxel metabolite formation at 20 uM incubated for 180 mins; assay type: ADME, cell-based, Hepatocyte; conditions: 3 h

Chain of Cytochrome P450 3A4 (P08684 whole entry): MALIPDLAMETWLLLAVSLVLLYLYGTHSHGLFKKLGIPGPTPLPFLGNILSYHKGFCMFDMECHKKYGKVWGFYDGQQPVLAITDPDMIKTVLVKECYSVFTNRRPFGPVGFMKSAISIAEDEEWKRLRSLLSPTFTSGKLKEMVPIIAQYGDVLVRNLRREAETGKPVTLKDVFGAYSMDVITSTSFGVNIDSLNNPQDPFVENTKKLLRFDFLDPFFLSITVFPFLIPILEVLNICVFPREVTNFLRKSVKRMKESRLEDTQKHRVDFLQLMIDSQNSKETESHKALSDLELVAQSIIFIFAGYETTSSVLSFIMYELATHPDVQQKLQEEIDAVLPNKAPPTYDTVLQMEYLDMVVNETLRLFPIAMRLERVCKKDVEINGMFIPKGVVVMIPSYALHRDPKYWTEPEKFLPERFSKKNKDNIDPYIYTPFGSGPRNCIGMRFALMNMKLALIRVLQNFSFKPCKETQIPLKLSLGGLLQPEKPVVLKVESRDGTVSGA

- Drug uptake [2]: 45%
Structure (SMILES): CC(=O)O[C@@]12CO[C@@H]1C[C@H](O)[C@@]1(C)C(=O)[C@H](O)C3=C(C)[C@@H](OC(=O)[C@H](O)[C@@H](NC(=O)OC(C)(C)C)c4ccccc4)C[C@@](O)([C@@H](OC(=O)c4ccccc4)[C@H]21)C3(C)C [DOCETAXEL ANHYDROUS]
- Activity [1]: Active
- Activity [3]: inactive
- Activity [4]: Active
- Activity [5]: Toxic
- Activity [6]: inactive

Structure (SMILES): CC(=O)O[C@@]12CO[C@@H]1C[C@H](O)[C@@]1(C)C(=O)[C@H](O)C3=C(C)[C@@H](OC(=O)[C@H](OC(=O)CCC(=O)NCCCC[C@H](NC(=O)CC[C@@H](NC(=O)[C@H](C)NC(=O)/C=C/c4ccc(F)cc4Cl)C(N)=O)C(=O)O)[C@@H](NC(=O)OC(C)(C)C)c4ccccc4)C[C@@](O)([C@@H](OC(=O)c4ccccc4)[C@H]21)C3(C)C
- half-life [7]: 36.6 min
- Drug uptake [8]: Active
- Activity [9]: Non-Toxic
- inhibition (INH) [10]: Not Active
- Activity [11]: Active
- Activity [12]: Active
- inhibition (INH) [13]: Not Active
- clearance [14]: 0.335 L/h/kg
- Stability [15]: Stable
- IC50 [16]: 0.0163 µM
- Activity [17]: Active
- AUCt [18]: 81 µM·h
- Vd [19]: 0.08 L/kg
- MRT inf [20]: 8.64 min
- Activity [21]: Active
- half-life [22]: 30.2 min
- half-life [23]: 13.6 min
- Stability [24]: Stable
- Drug metabolism [25]: Metabolite_Detected
- Activity [26]: Active
- Drug metabolism [27]: Metabolite_Detected
